Measured values: the array DNA melting data of Ke et al. (doi:10.1101/2024.01.08.574731)

Columns and labels:
[1] = folding enthalpy; higher = less favourable; fluorescence melt of hairpins on a sequencing array, two-state fit; conditions: sodium 0.088 M
Outline: (§1)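 On a sequenced MiSeq flow cell, library hairpins with annealed Cy3 and quencher oligos were imaged for Cy3 fluorescence in 2.5 °C steps up to 60 °C, in 50 mM Na-HEPES pH 8.0, 25 mM NaCl. Normalisation used pre-quench Cy3 and control constructs. Bootstrapped two-state fits gave melting temperature and folding enthalpy, combined by inverse variance across four replicates and with fitted temperatures raised by 9.35 °C to match UV melts.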

[2] = melting temperature; fluorescence melt of hairpins on a sequencing array, two-state fit, raised by 9.35 °C to match UV melts; conditions: sodium 0.088 M
Outline: as §1

| Sequence | folding enthalpy [1] [kcal/mol] | Tm [2] [°C] |
| --- | --- | --- |
| GATCGGACAACCGATC ((((((....)))))) | -34.7 | 53.5 |
| GCTACTCGAAAGAGCAGC (((.(((....))).))) | -37.7 | 49.6 |
| GCGTTTCCGAAAGGACGC (((..(((....)))))) | -24.5 | 49.7 |
| GCGGCAAGCCGC ((((....)))) | -28.3 | 68.1 |
| GCGGATGGAAACACCCGC ((((.((....)).)))) | -42.9 | 53 |
| GGATATGGAAACATACCC ((.((((....)))).)) | -25.3 | 33.2 |
| GCTTCCGAAAGGAGTAGC ((((((....)))..))) | -24.3 | 43.6 |
| GGCAACGAAAGTTTGCC ((((((....))).))) | -45.8 | 56.4 |
| GGTTCCGAAAGGAAAACC ((((((....)))..))) | -18.5 | 43.6 |
| GTCTACGAAAGTAGAC ((((((....)))))) | -36.8 | 66.8 |
| GAGGAGGAAACTCCTC ((((((....)))))) | -31.2 | 55.9 |
| GCAGCCGAAAGGCTTGC ((((((....))).))) | -15.3 | 62 |
| GGAGGCGCGAAAGCGTCC (((..(((....)))))) | -8.65 | 47 |
| GGTGTTCGAAAGAAACC (((.(((....)))))) | -14.1 | 34.1 |
| CGCACGGAAACGTTCGCG ((((((....)))..))) | -22.7 | 41.1 |
| GATGCAGGAAACTACATC ((((.((....)).)))) | -30.7 | 36.4 |
| GCTGGACGAAAGTCAAGC (((.(((....))).))) | -38.3 | 58.7 |
| GCAGGCGAAAGCCCTTGC ((((((....)))..))) | -11.9 | 38.9 |
| GGGATCGGAAACGGTCCC ((((.((....)).)))) | -47.5 | 57.8 |
| GTGGAAGGAAACTTCTAC ((.((((....)))).)) | -27.8 | 39.3 |
| GTTGTCTCGAAAGAGAAC (((..(((....)))))) | -22.2 | 46.1 |
| GGTTCTGGAAACGGAACC (((((.(....).))))) | -45 | 52.3 |
| GGGAGACGAAAGTCCCCC (((.(((....))).))) | -28.8 | 58.8 |

| Sequence | folding enthalpy [1] [kcal/mol] | Tm [2] [°C] |
| --- | --- | --- |
| GGGTCATCGAAAGATCCC (((..(((....)))))) | -20.3 | 34.5 |
| GGGATGGGAAACCGTCCC ((((.((....)).)))) | -50.5 | 56.5 |
| GTAAATGGAAACGTTTAC (((((.(....).))))) | -32.9 | 35 |
| GCAGCAGGAAACTGCCGC ((.((((....)))).)) | -27.8 | 50.5 |
| GGCCCAGCGAAAGCTGCC (((..(((....)))))) | -8.49 | 36 |
| GTCTGCACGAAAGTGGAC (((..(((....)))))) | -15 | 34.7 |
| GGTCCTGAAAAGGACC ((((((....)))))) | -30.9 | 68.2 |
| GCTTCCGAAAGGATGAGC ((((((....)))..))) | -18.7 | 41.2 |
| GTAAGCGAAAGCTCTTAC ((((((....)))..))) | -12.7 | 33.2 |
| GATCTCGCGAAAGCGATC (((..(((....)))))) | -5.91 | 28.1 |
| GCCCTTGGAAACGAGGGC (((((.(....).))))) | -41.4 | 57.5 |
| GGTTGCGAAAGCACGACC ((((((....)))..))) | -15.8 | 40.6 |
| GCGAAGGATCGC ((((....)))) | -9.71 | 59.7 |
| GATCAACACCTTGATC ((((((....)))))) | -32.7 | 46.7 |
| GGATTCGAAAGAATCC ((((((....)))))) | -37.9 | 62.9 |
| ATCTCGAAAGAGAT (((((....))))) | -20.9 | 51.1 |
| GGGGAAGGAAACCTCCCC (((((.(....).))))) | -43.9 | 47.8 |
| GACAACGAAAGTTATGTC ((((((....)))..))) | -17.8 | 32.3 |
| GGGGAGGGAAACCCCCCC ((((.((....)).)))) | -34.1 | 54.5 |
| GATCATTTTCATGATC ((((((....)))))) | -31.1 | 47.6 |
| GGTGAGGGAAACCTTACC (((.(((....))).))) | -33.9 | 46.6 |
| GATCTGTTATCAGATC ((((((....)))))) | -39.8 | 50.7 |
| GCACGGCGAAAGCAGCGC ((.(.((....)).).)) | -21.1 | 57.2 |

| Sequence | folding enthalpy [1] [kcal/mol] | Tm [2] [°C] |
| --- | --- | --- |
| GATAGAGGAAACTCTACC (.(((((....))))).) | -12.6 | 23.5 |
| GCTTTCGGAAACGGAAGC ((((.((....)).)))) | -39.8 | 53.2 |
| GATCATCTATATGATC ((((((....)))))) | -36.2 | 47.9 |
| GCTTTTCGAAAGAAAGC (((.(((....)))))) | -25.1 | 44.5 |
| GCCTGGCGAAAGCCGAGC ((..(((....)))..)) | -13.5 | 49.5 |
| GATCGTGACCACGATC ((((((....)))))) | -38.7 | 61.3 |
| GTCAGCGAAAGCTCTGAC ((((((....)))..))) | -18.5 | 37.3 |
| CGCGGACCGATCCGCG ((((((....)))))) | -36.5 | 68.5 |
| GTGCTCGAAAGAGGACAC ((((((....)))..))) | -15.6 | 49.8 |
| GATCTAGCTTTAGATC ((((((....)))))) | -26.7 | 38.8 |
| GCGCCAGGAAACCGGCAC (.(((.(....).))).) | -16.6 | 37.4 |
| GCGATGCGAAAGCGTAGC ((.(.((....)).).)) | -24.6 | 54.8 |
| GTCACCGAAAGGTGAGAC ((((((....)))..))) | -10.3 | 48 |
| GAGTCCGGAAACGGGTTC ((..(((....)))..)) | -16.1 | 33.6 |
| GCGTAGGGAAACTTGCGC (((.(.(....).).))) | -28.5 | 42.3 |
| GATCACCCGCGTGATC ((((((....)))))) | -48.3 | 54.5 |
| GATCCTTTACAGGATC ((((((....)))))) | -51.6 | 51.1 |
| GAATACGAAAGTATTC ((((((....)))))) | -34.4 | 55.5 |
| GGTGGAGGAAACTCCGTC (..((((....))))..) | -15.4 | 37.8 |
| GATCCACTTGTGGATC ((((((....)))))) | -37.5 | 66.5 |
| GATCTACCCGTAGATC ((((((....)))))) | -42.1 | 50.8 |
| GGATGCGAAAGCAGTCC ((((((....))).))) | -22.3 | 52.4 |
| GGATGGGGAAACCCATTC (.(((((....))))).) | -22 | 47.5 |
